The source made the active and inactive calls. The calls are words filed in the database; no cut-off is given here.
Columns and labels:
[1] = system: Trypanosoma cruzi; experiment: Anti-chagasic activity against Trypanosoma cruzi Brazil trypomastigotes expressing firefly luciferase infected in BALB/c mouse assessed as reduction in parasitemia at 13 mg/kg/day, ip measured after 10 days by bioluminescence assay; assay type: functional, organism-based; conditions: time 10.0 day
[2] = Dissociation constant, pKa of the compound
[3] = system: Trypanosoma brucei rhodesiense; experiment: Substrate activity at Trypanosoma brucei rhodesiense recombinant His-tagged type 1 nitroreductase assessed as enzyme specific activity using NADH at 100 uM by spectrophotometrically
Procedure, shortened: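 Purified recombinant his-tagged TbNTR. Each nitrotriazole substrate at 100 µM with NADH 100 µM. NADH oxidation followed spectrophotometrically at 340 nm. Specific activity given as nmol NADH oxidized min^-1 mg^-1 protein, mean of three experiments ± SD.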

[4] = Toxicity in Trypanosoma cruzi Brazil trypomastigotes expressing firefly luciferase infected BALB/c mouse assessed toxic symptoms at 13 mg/kg, ip measured after 5 to 10 days; assay type: organism-based; conditions: in vivo, time 5-10 day
Procedure, shortened: (§1)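 Same infected Balb/c model: luciferase T. cruzi, 10^5 trypomastigotes. Daily i.p. dosing for 10 days from day 4 post infection at 13 or 15 mg/kg/day, in 2% methylcellulose + 0.5% Tween 80, 5 mice/group. Mice observed for general health and deaths over the treatment period.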

[5] = system: Trypanosoma cruzi; experiment: Anti-chagasic activity against Trypanosoma cruzi Brazil trypomastigotes expressing firefly luciferase infected in BALB/c mouse assessed as reduction in parasitemia at 13 mg/kg/day, ip measured after 5 days by bioluminescence assay; assay type: functional, organism-based; conditions: time 5.0 day
[6] = in vitro; conditions: rat, L6 cells versus Trypanosoma cruzi Tulahuen C4
[7] = in vitro; conditions: rat
[8] = in vitro; conditions: rat, L6 cells versus Leishmania donovani MHOM/ET/67/L82
[9] = system: Trypanosoma cruzi; experiment: Trypanocidal activity against Trypanosoma cruzi Tulahuen C4 amastigotes infected in rat L6 cells in vitro
[10] = Toxicity in Trypanosoma cruzi Brazil trypomastigotes expressing firefly luciferase infected BALB/c mouse assessed as healthy appearance at 13 mg/kg, ip measured after 5 to 10 days; assay type: organism-based; conditions: in vivo, time 5-10 day
Procedure, shortened: (§2)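 Balb/c mice, 5 weeks old, infected with 10^5 luciferase-expressing Brazil-strain T. cruzi trypomastigotes. From 4 days post-infection, mice were dosed i.p. at 13 mg/kg/day for 10 days in 2% methylcellulose + 0.5% Tween 80 vehicle, 5 mice/group. Animals were observed over treatment, with imaging after 5 and 10 days of dosing.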

[11] = Toxicity in Trypanosoma cruzi Brazil trypomastigotes expressing firefly luciferase infected BALB/c mouse assessed mortality at 13 mg/kg, ip measured after 5 to 10 days; assay type: organism-based; conditions: in vivo, time 5-10 day; procedure, shortened: as §2
[12] = system: Trypanosoma cruzi; experiment: Anti-chagasic activity against Trypanosoma cruzi Brazil trypomastigotes expressing firefly luciferase infected in BALB/c mouse assessed as reduction in parasitemia at 15 mg/kg/day, ip measured after 5 days by bioluminescence assay; assay type: functional, organism-based; conditions: time 5.0 day
[13] = Toxicity in Trypanosoma cruzi Brazil trypomastigotes expressing firefly luciferase infected BALB/c mouse assessed toxic symptoms at 15 mg/kg, ip measured after 5 to 10 days; assay type: organism-based; conditions: in vivo, time 5-10 day; procedure, shortened: as §1
[14] = system: Trypanosoma cruzi; experiment: Anti-chagasic activity against Trypanosoma cruzi Brazil trypomastigotes expressing firefly luciferase infected in BALB/c mouse assessed as reduction in parasitemia at 15 mg/kg/day, ip measured after 10 days by bioluminescence assay; assay type: functional, organism-based; conditions: time 10.0 day

pKa [2] | Activity [3] | Compound | selectivity ratio [7] | also measured
14.5 | Active | O=C(CCn1cnc([N+](=O)[O-])n1)Nc1ccc(Oc2ccc(F)cc2)cc1 |  | Activity [1]: Active; Activity [4]: Non-Toxic; Activity [5]: Active
11 | Active | O=C(Cn1cnc([N+](=O)[O-])n1)Nc1cc(-c2ccc(F)cc2)on1 |  | 
12.7 |  | O=C(Cn1cnc([N+](=O)[O-])n1)NCc1ccc(C(F)(F)F)cc1 | 20 | selectivity ratio [6]: 133; selectivity ratio [8]: 12
13.6 |  | O=C(Cn1cnc([N+](=O)[O-])n1)Nc1ccc(Oc2ccc(Cl)cc2)cc1 | 22 | IC50 [9]: 0.008 µM
12.8 |  | O=C(Cn1cnc([N+](=O)[O-])n1)Nc1cccc(OCc2ccccc2)c1 | 14.1 | selectivity ratio [6]: 575; selectivity ratio [8]: 20.3; IC50 [9]: 0.119 µM
14 | Active | O=C(CCn1cnc([N+](=O)[O-])n1)Nc1cccc(-c2ccccc2)c1 |  | 
13.6 |  | O=C(Cn1cnc([N+](=O)[O-])n1)Nc1ccc(Oc2ccc(F)cc2)cc1 | 35 | 
11.2 |  | O=C(CCn1cnc([N+](=O)[O-])n1)Nc1cc(-c2ccc(F)cc2)on1 | > 201 | 
9.14 | Active | O=C(CCn1cnc([N+](=O)[O-])n1)Nc1cc(-c2ccc(Cl)cc2)no1 |  | 
14 | Active | O=C(CCn1cnc([N+](=O)[O-])n1)Nc1cccc(OCc2ccccc2)c1 |  | 
 | Active | O=C(Cn1cnc([N+](=O)[O-])n1)Nc1cc(-c2ccc(Cl)cc2)no1 |  | 
14.1 |  | N#Cc1ccc(-c2ccc(NC(=O)CCn3cnc([N+](=O)[O-])n3)cc2)cc1 |  | Activity [12]: Active; Activity [13]: Non-Toxic; Activity [14]: Active
 |  | O=C(Cn1cnc([N+](=O)[O-])n1)Nc1cccc(-c2ccccc2)c1 |  | IC50 [9]: 0.179 µM
13.2 |  | N#Cc1ccc(-c2ccc(NC(=O)Cn3cnc([N+](=O)[O-])n3)cc2)cc1 | 490 | selectivity ratio [6]: 1190; IC50 [9]: 0.138 µM
 |  | CN(C(=O)Cn1cnc([N+](=O)[O-])n1)c1ccc(C(F)(F)F)cc1 | 6.8 | selectivity ratio [8]: 6.8
 |  | CN(C(=O)Cn1ccnc1[N+](=O)[O-])c1ccc(C(F)(F)F)cc1 |  | selectivity ratio [6]: 3.8
13.3 |  | O=C(Cn1cnc([N+](=O)[O-])n1)Nc1ccc(Oc2ccccc2)cc1 | 34 | 
 |  | O=C(Cn1ccnc1[N+](=O)[O-])NCc1ccccc1 |  | Activity [12]: Active; Activity [14]: Active

Compound | pKa [2] | Activity [3] | selectivity ratio [7] | also measured
O=C(CCn1cnc([N+](=O)[O-])n1)Nc1ccc(Oc2ccc(Cl)cc2)cc1 | 14.5 | Active |  | selectivity ratio [8]: 15; Activity [1]: Active; Activity [10]: Toxic; Activity [5]: Active; Activity [11]: Non-Toxic
O=C(CCn1cnc([N+](=O)[O-])n1)Nc1ccc(Oc2ccccc2)cc1 | 14.5 | Active |  | selectivity ratio [8]: 13.5
